Compound activity from PubChem.
PMI act satM6P = human PMI activators, high substrate, primary screen, biochemical, fluorescence intensity, near-saturating mannose 6-phosphate; Mannose-6-phosphate isomerase (Homo sapiens), P34949; coupled PMI enzyme assay, resazurin fluorescence, 20 min; hits give high values; 1 = untreated enzyme, 0 = substrate-free blank; activation factor at 20 µM; 190,000 tested, 0.34% active;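 active means activation factor of 2 or more at 20 µM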
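test system = human PMI in coupled enzyme assay | medium = HEPES-buffered pH 7.4 with magnesium and detergent | also added = 1.0 mM mannose-6-phosphate substrate with 0.22 mM NADP+ | compound = 20 µM single dose | times = 20 min incubation at room temperature | measured by = resorufin fluorescence (Ex 544/Em 590 nm) from resazurin via diaphorase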
Diaphorase inh = diaphorase inhibitors and chemical oxidizers, primary screen, counter-screen for diaphorase-coupled primary assays, biochemical, uHTS, resorufin fluorescence | diaphorase resazurin-to-resorufin fluorescence, NADH, 16 min; bacterial (C. kluyveri) enzyme, not human | inhibition, % at 20 µM | 190,000 tested, 0.69% active;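 active means primary screen inhibition at 20 µM above a set limit, cut at about 50% in these data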
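System: Bacterial diaphorase enzyme (C. kluyveri) | Incubation: 16-min room-temperature incubation before reading | Benchmarks: No-NADH positive control and DMSO neutral control | Measured by: Resorufin fluorescence 544/590 nm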
FLuc inhib CS = firefly luciferase enzyme inhibitors, primary screen, artefact control for luciferase-based inhibitor screens, biochemical, luminescence, ATPLite. 200,000 tested, 1.5% active. inhibition, % at 10 µM. 10 min;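 active means inhibition above about 50% when tested at 10 µM, limit read from the data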
Target sequence (P08659 whole entry, looked up): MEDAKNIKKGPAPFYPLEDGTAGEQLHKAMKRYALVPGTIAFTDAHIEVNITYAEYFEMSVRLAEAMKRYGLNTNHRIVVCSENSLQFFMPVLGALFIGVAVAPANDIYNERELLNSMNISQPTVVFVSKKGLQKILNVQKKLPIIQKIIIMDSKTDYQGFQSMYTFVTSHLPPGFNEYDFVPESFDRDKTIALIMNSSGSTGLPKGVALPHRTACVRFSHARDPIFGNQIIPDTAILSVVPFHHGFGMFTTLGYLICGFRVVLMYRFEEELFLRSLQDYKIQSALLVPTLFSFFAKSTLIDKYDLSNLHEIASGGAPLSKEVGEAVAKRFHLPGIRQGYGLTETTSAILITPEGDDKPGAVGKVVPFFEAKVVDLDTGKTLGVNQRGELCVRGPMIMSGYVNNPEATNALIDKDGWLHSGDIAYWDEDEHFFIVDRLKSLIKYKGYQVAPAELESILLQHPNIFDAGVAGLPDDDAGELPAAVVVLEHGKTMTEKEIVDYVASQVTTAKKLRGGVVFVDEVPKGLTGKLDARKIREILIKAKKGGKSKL
Diaph act CS = compounds boosting diaphorase resazurin reduction – biochemical, uHTS, resorufin fluorescence, counter-screen for diaphorase-coupled primary assays, primary screen | Diaphorase/resazurin coupled assay, 16 min; hits give high values; 1 = vehicle wells, 0 = NADH-free wells | activation factor at 20 µM | 190,000 tested, 0.005% active | AID 1229, 2008;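 active means diaphorase activity raised at least twofold by the compound at 20 µM; inactive means activation factor below 2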
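Measured by – red resorufin fluorescence at 544/590 nm excitation/emission · Test system – Clostridium kluyveri diaphorase, purified enzyme · Incubation – reaction time 16 min, room temperature · Buffer or medium – 50 mM HEPES pH 7.4 with 4.542 mM MgCl2, 0.005% Tween 20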
PMI activator = activators of human PMI, primary screen, biochemical, fluorescence intensity, near-Km mannose 6-phosphate; activation factor at 20 µM; purified human PMI, coupled resazurin fluorescence, 20 min; hits give high values; 1 = vehicle control, 0 substrate-free wells; 190,000 tested, 0.005% active; Mannose-6-phosphate isomerase (Homo sapiens), P34949;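 active means activation factor of 2 or more at 20 µM, relative to plate controls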
FLuc stim CS = FLuc activators, initial screening, artefact control for FLuc-dependent activation tests, biochemical, ATPlite luminescence; Luciferin 4-monooxygenase (Photinus pyralis), P08659; AID 1027, 2008; activation factor at 10 µM; 200,000 tested, under 10 active; ATPlite luciferase biochemical, 10 min; 0 = ATP-free wells, 1 = DMSO control;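 active means luciferase activation factor, scaled between plate controls, of at least 2 with compound at 10 µM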
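Material: luciferase plus luciferin reagent, cell-free. Medium: PBS buffer for ATP. Also added: ATP substrate, dispensed from a 10.24 µM working solution in PBS. Doses: test compounds dosed from 2 mM stocks in 100% DMSO. Incubation: 10 min post-reagent at room temperature. Technique: light output (luminescence). Read-out basis: luminescence gain marking luciferase activators.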
Of the large screens only hits and unclear results are named; the others gave an inactive call. This is a sample that favours compounds with a hit; in the whole collection about 2.5% have one here.

Cc1cccc(-n2c3nc(=O)[nH]c(=O)c-3cc3cc([N+](=O)[O-])ccc32)c1	Diaphorase inh 53
Cc1cccc(C(=O)NC(=S)Nc2ccccc2C(=O)O)c1	Diaphorase inh 51
C/C(=N\OC(=O)c1ccc(Cl)cc1)c1nccs1	FLuc inhib CS 72
COCCNc1nc(-c2cc3ccccc3o2)cs1	FLuc inhib CS 62
CCOC(=O)c1sc(NC(=O)c2ccc(CC)s2)nc1C	none
Oc1ccccc1CNc1cccc2cccnc12	Diaphorase inh 66
CCCCCCCCC(=O)N/N=C(\C)c1cccnc1	PMI act satM6P 2.3
O=C1CC(NC(=O)C(F)(F)F)c2cc3c(cc21)OCO3 (configuration not stated)	none
O=C(NC1C(=O)NNC1c1ccccc1)c1ccccc1 (configuration not stated)	none
O=C(Nc1ccccc1C(=O)N/N=C/c1ccc(F)cc1)c1ccccc1Br	FLuc inhib CS 74
O=[N+]([O-])c1ccccc1S(=O)(=O)n1cnc2ccccc21	none (no result: PMI act satM6P, Diaphorase inh, Diaph act CS, PMI activator)
CCC(C)(C)c1ccc2c(c1)C(=O)c1ccccc1C2=O	none
CCCc1nc2c(c(=O)c3ccccc3n2C)c(=O)n1-c1ccc(F)cc1	Diaphorase inh 78
Brc1ccc(-c2nn3c(-c4ccncc4)nnc3s2)o1	none
O=C(O)/C=C/C(=O)NCc1ccccn1	none
CCOC(=O)c1sc(NC(=O)c2ccccc2OC)nc1C	FLuc inhib CS 62
O=C1c2cccc3cccc(c23)C(=O)N1CCCc1n[nH]c(=S)n1-c1ccccc1	none
C/C(=N\OC(=O)c1ccc(Cl)c(Cl)c1)c1sc(C)nc1C	none
COC(=O)c1ccc(NC(=O)C(=O)N2CCN(C(=S)NCCc3ccccc3)CC2)cc1	none
O=C(c1ccc2c(c1)OCCO2)C1CCN(S(=O)(=O)c2ccc(F)cc2)CC1	none
O=C(N/N=C/c1ccsc1)c1ccccn1	FLuc inhib CS 52
CC(=O)c1sc2nc(-c3cccs3)ccc2c1N	PMI act satM6P 2.1
COC(=O)c1sccc1NC(=O)COc1ccccc1Cl	none
COc1cc(NC(=O)c2ccccc2)cc(OC)c1	none
CC(C)N=C(NS(=O)(=O)c1ccc(Br)cc1)c1ccc(Cl)cc1	none
O=c1[nH]c2ccccc2nc1/C=C/c1ccc(Cl)cc1	FLuc inhib CS 70
CC1=Nc2nc(N3CCCCC3)c(C#N)c3c4c(nc(c23)N1)N(c1ccc(C(C)C)cc1)C(=O)C4	Diaphorase inh 81
Brc1csc(/C=N/Nc2nc3ccccc3s2)c1	FLuc inhib CS 54
CC(N=Cc1cccc(O)c1O)c1ccccc1 (configuration not stated)	Diaphorase inh 51
Cc1cccc(-n2c3nc(=O)[nH]c(=O)c-3cc3c(C)nn(-c4ccccc4)c32)c1C	none
CCOc1ccc2nc(NC(=O)c3ccoc3C)sc2c1	FLuc inhib CS 58
CC(=O)Nc1ccc(S(=O)(=O)Nc2nc3ccccc3nc2N2CCCC2)cc1	Diaphorase inh 50
Cc1nn(-c2ccccc2)c(Cl)c1/C=N/NC(=O)c1cccc(S(=O)(=O)N2CCCC2)c1	none
COc1ccc(-n2c(=O)c3ccccc3n(Cc3ccccc3F)c2=O)cc1OC	none
Cc1cnc(NC(=O)c2cc3ccccc3o2)s1	FLuc inhib CS 89
Cc1ccc(NC(=O)c2ccccc2F)nc1	FLuc inhib CS 52
C/C(=N\OC(=O)c1ccc(C)cc1)c1sc(C)nc1C	FLuc inhib CS 76
O=C(N/N=C/c1ccncc1)c1cccc(NC(=O)c2ccc(Cl)cc2)c1	PMI act satM6P 2.4
Cn1c(NC(=O)c2cc(-c3ccc4c(c3)OCO4)nc3ccccc23)cc(=O)n(C)c1=O	FLuc inhib CS 72
CC(C)c1ccc(-c2nc(N3CCCCC3)[nH]c(=O)c2C#N)cc1	none
Cc1ccccc1N=Cc1cccc(O)c1O	Diaphorase inh 83
COc1ccc(C2C=C(Nc3ccccc3)C(=O)N2c2ccccc2)cc1OC (configuration not stated)	none
COc1ccc(S(=O)(=O)N2CCOCC2)cc1NC(=O)Cc1ccc(Cl)c(Cl)c1	none
COC(=O)c1ccccc1NC(=O)Nc1nnc(N2CCCCC2C)s1 (configuration not stated)	none
O=C(CSc1nnc(NCc2ccccc2)s1)N1CCOCC1	none
O=C(CSc1nc2ccccc2s1)Nc1cc(C(=O)O)cc(C(=O)O)c1	Diaphorase inh 62
CCOC(=O)c1sc(NC(=O)/C=C/c2c(F)cccc2Cl)nc1C	none
CCCNC(=S)Nc1ccc2nc(-c3ccccn3)c(-c3ccccn3)nc2c1	Diaphorase inh 52
COc1cccc(C2C=C(Nc3ccccc3)C(=O)N2c2ccccc2)c1 (configuration not stated)	PMI act satM6P 2.2
CC(=O)c1cccc(N(C(=O)Cn2nnc3ccccc32)C(C(=O)NCc2ccccc2)c2ccccn2)c1 (configuration not stated)	none
CCOC(=O)c1sc(NC(=O)Nc2ccccc2F)nc1C	FLuc inhib CS 84
Cc1ccc2c(c1)Cc1nc3ccccc3nc1-2	FLuc inhib CS 87
CC(=O)Oc1cccc(/C=c2\sc3nc(-c4ccco4)nn3c2=O)c1	FLuc inhib CS 89
CCCN1C=CC(=C2C(=O)c3ccccc3C2=O)C=C1	FLuc inhib CS 97
CCOC(=O)c1cc2c(C)n(-c3ccc(C)cc3)c(C)c2ccc1=O	FLuc inhib CS 84
COc1ccccc1N1CCN(C(=O)CSc2nc(C)c(Cc3ccccc3)c(=O)[nH]2)CC1	none
O=[N+]([O-])c1ccc(Sc2cccc3cccnc23)c2cccnc12	Diaphorase inh 59
CCCCN1C(C)=CC(=C2C(=O)c3ccccc3C2=O)C=C1C	FLuc inhib CS 77
CCCCNC(=O)c1sc(=S)n2c1[nH]c(=O)c1ccccc12	Diaphorase inh 67
